Hits are enriched below; roughly 1.9% of the tested compounds scored in any of these assays.
beta cell repl = MIN6 beta-cell proliferation induction | MIN6 cells proliferation, ATPlite luminescence, 48 h; cells starved in 0.2% serum; 100% = growth in 10% serum | proliferation, % at 10 µM | 0.29% of 330,000 active;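 active means compounds whose signal lies at least 3.5 SD above the mean of all wells on their plate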;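 further: 0% = DMSO-treated cells in low-serum medium and 100% = 10% serum control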
T cell modulator = T cell immune modulators affecting CD8 T cell-vesicle binding | 2C CD8+ T cell-vesicle binding, flow cytometry; active compounds read low | response (vesicle binding), % at 7 µM | 0.068% of 330,000 active;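 active means response, share of CD8 T cells binding vesicles, and their 90th percentile fluorescence all below set limits, cut at about 80% in these data, passing the limit was not always enough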;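 further: values below 100% mean blocked vesicle binding to the CD8+ T cells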
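Also added: QL9-peptide-loaded Drosophila micro-vesicles bearing Ld, ICAM-1 and B7-1; Test system: purified 2C TCR transgenic mouse naive CD8+ T cells; Measured by: cytometric PE anti-B7-1 and Alexa647 anti-CD8 signals after 1% paraformaldehyde fixation; Timing: binding step 1.5 h, 37 °C, antibody labelling 20 min, ice.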
V-ATPase pHluor = regulators of yeast V-ATPase proton transport; S. cerevisiae, pHLuorin cytosolic pH fluorescence; response, % at 10 µM; 0.37% of 350,000 active; AID 504577; in the data active means response mostly above about 7.3%, no sharp cut-off; inactive means mostly below about 5.4%; further: actives read high
Yeast superoxide = lowers age-related superoxide in aged yeast cells | superoxide response (% of plate mean), % at 10 µM | 0.18% of 330,000 active | S. cerevisiae aged cells, superoxide DHE fluorescence; active compounds read low | AID 2690;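 active means superoxide response under a set limit, about three screen SD below normal, cut at about 65% in these data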;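 further: yeast aged for seven days with compound at 30 °C before DHE staining; 100% = average MFI of all compound-treated wells on the plate with controls excluded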
KLK7 zymogen act = activators of human kallikrein-7 zymogen. P49862. purified proKLK7, EDANS-DABCYL substrate fluorescence; 100% is mature enzyme control, 0% vehicle. activation, % at 7 µM. 0.9% of 370,000 active. AID 652039;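 active means activation above the mean of all tested compounds plus 3 SD, computed per campaign excluding outliers beyond control limits, cut at about 13% in these data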
Rce1 inhib = inhibitors of yeast Ras-converting enzyme. AID 2563. Q03530. 0.27% of 290,000 active. calls only. yeast membranes, quenched prenylated peptide cleavage fluorescence;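 active means fall in fluorescence gain of 50% or more versus controls, with final raw signal at or below 3038400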;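 further: plate controls were neutral control wells for no effect and wells lacking membranes for full effect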
Target sequence (Q03530 whole entry, looked up): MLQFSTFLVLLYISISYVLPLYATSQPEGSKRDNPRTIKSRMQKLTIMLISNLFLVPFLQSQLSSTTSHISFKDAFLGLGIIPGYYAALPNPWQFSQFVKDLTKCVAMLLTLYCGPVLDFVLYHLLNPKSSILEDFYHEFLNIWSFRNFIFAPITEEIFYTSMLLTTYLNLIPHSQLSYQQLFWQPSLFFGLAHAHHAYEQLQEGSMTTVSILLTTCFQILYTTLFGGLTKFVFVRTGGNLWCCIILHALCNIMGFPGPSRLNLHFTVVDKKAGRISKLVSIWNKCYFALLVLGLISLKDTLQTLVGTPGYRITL
proKLK7 act conf = confirmation of human kallikrein-7 zymogen activators; shares compounds with KLK7 zymogen act; purified proKLK7, EDANS-DABCYL substrate fluorescence; scaled: vehicle 0, mature enzyme 100; activation, % at 7 µM; 68% of 3,200 active; AID 686949;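 active means activation, as change over the incubation, above the mean of all tested compounds plus 3 SD, cut at about 13% in these data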
EDANS-DABCYL int = fluorescence interference counter-screen for KLK7 activators | EDANS-DABCYL substrate fluorescence interference, no enzyme, 4 h; solvent 0%, active enzyme control 100% | 80% of 3,200 active | activation, % at 7 µM | shares compounds with KLK7 zymogen act;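 active means activation above the all-compound mean plus 3 SD, ignoring values outside control-based bounds, cut at about 4.8% in these data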;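 further: value is the 4 h activation minus the activation read at time zero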
K7 EDANS ctr = counter-screen for kallikrein-7 activators: EDANS-DABCYL interference, dose response. shares compounds with KLK7 zymogen act. EDANS-DABCYL peptide fluorescence interference, no enzyme. EC50, µM. 20% of 250 active. AID 720493;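 active means compounds that raise the fluorescence signal in this interference counterscreen, with EC50 at or below 10 µM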;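 further: intact quenched peptide substrate alone read at 355 nm excitation and 520 nm emission; signal is fluorescence gain from T0 to T4 after four hours at room temperature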
An asterisk follows results filed as active; i = inactive; ? = inconclusive; . = not tested or not shown; + = active, no number.

SMILES	beta cell repl	T cell modulator	V-ATPase pHluor	Yeast superoxide	KLK7 zymogen act	Rce1 inhib	proKLK7 act conf	EDANS-DABCYL int	others
CC(C)CC(NC(=O)C1CCC(C)CC1)C(=O)NCCN1CCOCC1 (stereo unspecified)	0	988	-5	109	-1	i	.	.
CC(=O)N1CCCN(C(=O)CN2C(=O)CC(C)(C)S(=O)(=O)c3ccccc32)CC1	.	.	.	.	0	.	.	.
CC(C)(C)n1nc(C2CC2)cc1NC(=O)Nc1ccccc1	.	.	.	.	0	.	.	.
CCCNC(=O)OC1CC2CC1[C@H]1CCCCN1C2=O (stereo partly specified)	.	.	.	.	45*	.	1	0
Cn1ccc2c(-c3ccc(C(=O)O)cc3)cc3c(c21)C1CCC3O1 (stereo unspecified)	.	.	.	.	79*	.	66*	70*
COc1ccc(OC)c(N=c2oc3cc(O)ccc3cc2C(N)=O)c1	-4	726	-2	91	14*	i	12	15*
COC(=O)[C@]12C[C@H](CC(=O)NCCc3ccccc3OC)C(=O)N(Cc3ccc(Cl)cc3Cl)C1=C[C@H](C1CCCC1)O[C@@H]2C	.	.	.	.	0	.	.	.
c1cc(-c2cnc3cccnn23)c2cccnc2c1	.	.	.	.	18*	.	18*	22*
CC1(C)CC(=O)c2cc(OCC(=O)N3CCOCC3)ccc2O1	6	395	-2	95	44*	i	71*	81*
N#C/C(=C\c1ccccn1)c1nc2ccccc2s1	-5	431	-1	102	-2	.	.	.
CC(=O)Nc1ccc2nc(-c3cccs3)[nH]c2c1	-7	219	2	100	16*	?	36*	28*	K7 EDANS ctr=8.2*
CSC[C@H](NC(=O)COc1cc2c(c3oc(=O)cc(C)c13)CCC(C)(C)O2)C(=O)O	-4	215	1	108	24*	+	60*	64*
CCC(=O)Oc1ccc2c(C)c(Cl)c(=O)oc2c1	1	599	1	113	40*	i	672*	655*
O=C(CN1C(=O)NC2(CCCCC2)C1=O)Oc1ccc2c(C(F)(F)F)cc(=O)oc2c1	0	i	-3	99	63*	i	61*	66*
Cc1nc2ccccn2c(=O)c1NC(=O)COc1ccccc1	.	.	-2	.	0	.	.	.
COc1cccc(C(=O)N[C@H](C(=O)N2CCC[C@H]2C(=O)NCCc2ccccc2Cl)c2ccccc2)c1	.	.	.	.	1	.	.	.
CSCC[C@H](NC(=O)COc1cc2c(c3oc(=O)c(C)c(C)c13)CCC(C)(C)O2)C(=O)O	-1	146	-1	90	57*	i	67*	73*
Cc1nn2cc(-c3ccccc3)nc2[nH]c1=O	2	226	-1	89	49*	i	74*	80*
Cc1cccc(-n2c(O)c(C=Nc3ccccc3)c3ccccc3c2=O)n1	-2	311	-2	123	17*	i	15*	16*
c1ccc2c(-c3cnc4cccnn34)cncc2c1	.	.	.	.	25*	.	20*	21*
CN1CC=C2C(C#N)=C(N)C(C#N)(C#N)[C@H](c3ccoc3)[C@H]2C1	0	475	1	101	.	i	.	.
CCOC(=O)c1cnn2c(C)cc(-c3ccccc3)nc12	-3	326	2	99	24*	i	21*	32*
COc1cccc(/C=N/NC(=O)c2ccc(=O)[nH]n2)c1O	-3	264	3	92	0	i	.	.
CCCCCC(=O)N1C[C@@H](O)[C@H](n2cc(COC(=O)c3ccccc3)nn2)C[C@@H]1c1ccc(Cl)cc1	.	.	.	.	0	.	.	.
